Tests used:
Rattus norvegicus [1] = experiment: Neurotoxicity in rat assessed as neurological deficit at 30 mg/kg, po after 0.5 hrs […]; type: toxicity, organism-based; design: dose 30 mg/kg, route oral; details: in vivo
In short: (§1)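 Rats given the compound, suspended in 0.5% methylcellulose, by the stated route and dose. Neurological deficit was recorded at the listed times as ataxia and loss of placing response and muscle tone. Reported as number of rats showing toxicity/number tested.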

[2] = Neurotoxicity in po dosed rat assessed as neurological deficit […]; type: toxicity, organism-based; details: in vivo
In short: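 Rats dosed orally with a suspension in 0.5% methylcellulose. Neurological deficit judged by ataxia and loss of placing response and muscle tone.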

Rattus norvegicus [3] = experiment: Neurotoxicity in rat assessed as neurological deficit at 250 mg/kg, po after 8 hrs; type: toxicity, organism-based; design: dose 250 mg/kg, route oral; details: in vivo; in short: as §1
Rattus norvegicus [4] = experiment: Neurotoxicity in rat assessed as neurological deficit at 62.5 mg/kg, po after 0.25 hrs; type: toxicity, organism-based; design: dose 62.5 mg/kg, route oral; details: in vivo
In short: (§2)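 Rats dosed orally with test agent suspended in 0.5% methylcellulose and observed for up to 24 h (time-to-peak-effect design). Neurological deficit was scored as ataxia with loss of placing response and muscle tone. Two rats per dose per time point; results given as number toxic/number tested.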

Rattus norvegicus [5] = experiment: Neurotoxicity in rat assessed as neurological deficit at 250 mg/kg, po after 4 hrs; type: toxicity, organism-based; design: dose 250 mg/kg, route oral; details: in vivo; in short: as §1
Rattus norvegicus [6] = experiment: Neurotoxicity in rat assessed as neurological deficit at 30 mg/kg, po after 0.25 hrs […]; type: toxicity, organism-based; design: dose 30 mg/kg, route oral; details: in vivo; in short: as §1
Mus musculus [7] = experiment: Neurotoxicity in mouse assessed as inability to maintain equilibrium on rotarod at 130 mg/kg, ip after 0.25 hrs using rotarod test; type: toxicity, organism-based; design: dose 130 mg/kg, route intraperitoneal; details: in vivo
In short: (§3)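 Drug given ip to mice as a suspension in 0.5% methylcellulose. At the stated time after dosing, each mouse was placed on a 1 inch knurled rod turning at 6 rpm. Neurotoxicity = inability to stay balanced at least 1 min in each of three trials. Scored as animals toxic/animals tested in small groups.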

Rattus norvegicus [8] = experiment: Neurotoxicity in rat assessed as neurological deficit at 500 mg/kg, po after 0.5 hrs; type: toxicity, organism-based; design: dose 500 mg/kg, route oral; details: in vivo; in short: as §1
Rattus norvegicus [9] = experiment: Neurotoxicity in rat assessed as neurological deficit at 125 mg/kg, po after 0.5 hrs; type: toxicity, organism-based; design: dose 125 mg/kg, route oral; details: in vivo; in short: as §1
Rattus norvegicus [10] = experiment: Neurotoxicity in rat assessed as neurological deficit at 250 mg/kg, po after 1 hr; type: toxicity, organism-based; design: dose 250 mg/kg, route oral; details: in vivo; in short: as §1
Mus musculus [11] = experiment: Neurotoxicity in mouse assessed as inability to maintain equilibrium on rotarod at 130 mg/kg, ip after 1 hr by rotarod test; type: toxicity, organism-based; design: dose 130 mg/kg, route intraperitoneal; details: in vivo; in short: as §3
Rattus norvegicus [12] = experiment: Neurotoxicity in rat assessed as neurological deficit at 500 mg/kg, po after 8 hrs; type: toxicity, organism-based; design: dose 500 mg/kg, route oral; details: in vivo; in short: as §2
Mus musculus [13] = experiment: Neurotoxicity in mouse assessed as inability to maintain equilibrium on rotarod at 30 mg/kg, ip after 4 hrs by rotarod test; type: toxicity, organism-based; design: dose 30 mg/kg, route intraperitoneal; details: in vivo; in short: as §3
Mus musculus [14] = experiment: Neurotoxicity in mouse assessed as inability to maintain equilibrium on rotarod at 300 mg/kg, ip after 0.5 hrs by rotarod test; type: toxicity, organism-based; design: dose 300 mg/kg, route intraperitoneal; details: in vivo; in short: as §3
Rattus norvegicus [15] = experiment: Neurotoxicity in rat assessed as neurological deficit at 250 mg/kg, po after 24 hrs; type: toxicity, organism-based; design: dose 250 mg/kg, route oral; details: in vivo; in short: as §1
Rattus norvegicus [16] = experiment: Neurotoxicity in rat assessed as neurological deficit at 62.5 mg/kg, po after 8 hrs; type: toxicity, organism-based; design: dose 62.5 mg/kg, route oral; details: in vivo; in short: as §2
[17] = Neurotoxicity in ip dosed mouse assessed as inability to maintain equilibrium on rotarod by rotarod test; type: toxicity, organism-based; details: in vivo
In short: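 Mice dosed ip with a suspension in 0.5% methylcellulose, then placed on a 1 inch knurled plastic rod rotating at 6 rpm. Toxicity = failure to keep equilibrium for at least 1 min in each of three trials.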

Rattus norvegicus [18] = experiment: Neurotoxicity in rat assessed as neurological deficit at 62.5 mg/kg, po after 4 hrs; type: toxicity, organism-based; design: dose 62.5 mg/kg, route oral; details: in vivo; in short: as §2
Rattus norvegicus [19] = experiment: Neurotoxicity in rat assessed as neurological deficit at 30 mg/kg, po after 4 hrs by rotarod test; type: toxicity, organism-based; design: dose 30 mg/kg, route oral; details: in vivo; in short: as §1
Mus musculus [20] = experiment: Neurotoxicity in mouse assessed as inability to maintain equilibrium on rotarod at 130 mg/kg, ip after 0.5 hrs using rotarod test; type: toxicity, organism-based; design: dose 130 mg/kg, route intraperitoneal; details: in vivo; in short: as §3
Rattus norvegicus [21] = organism: Rattus norvegicus; experiment: Protective index, ratio of TD50 for neurotoxicity in rat to ED50 for inhibition of maximal electroshock-induced seizures in rat; type: functional
Rattus norvegicus [22] = experiment: Neurotoxicity in rat assessed as neurological deficit at 62.5 mg/kg, po after 0.5 hrs; type: toxicity, organism-based; design: dose 62.5 mg/kg, route oral; details: in vivo; in short: as §2
Rattus norvegicus [23] = experiment: Neurotoxicity in rat assessed as neurological deficit at 125 mg/kg, po after 2 hrs; type: toxicity, organism-based; design: dose 125 mg/kg, route oral; details: in vivo; in short: as §1
Rattus norvegicus [24] = experiment: Neurotoxicity in rat assessed as neurological deficit at 125 mg/kg, po after 4 hrs; type: toxicity, organism-based; design: dose 125 mg/kg, route oral; details: in vivo; in short: as §1
Mus musculus [25] = experiment: Neurotoxicity in mouse assessed as inability to maintain equilibrium on rotarod at 300 mg/kg, ip after 4 hrs by rotarod test; type: toxicity, organism-based; design: dose 300 mg/kg, route intraperitoneal; details: in vivo; in short: as §3
Rattus norvegicus [26] = experiment: Neurotoxicity in rat assessed as neurological deficit at 125 mg/kg, po after 6 hrs; type: toxicity, organism-based; design: dose 125 mg/kg, route oral; details: in vivo; in short: as §1
Rattus norvegicus [27] = experiment: Neurotoxicity in rat assessed as neurological deficit at 62.5 mg/kg, po after 1 hr; type: toxicity, organism-based; design: dose 62.5 mg/kg, route oral; details: in vivo; in short: as §2

Cc1cccc(C)c1OCC(=O)NC1CCCCC1O.Cl (racemic; 1)
Activity (Rattus norvegicus [1]): Non-toxic
TD50 [2]: > 500 mg/kg
Activity (Rattus norvegicus [3]): Non-toxic
Activity (Rattus norvegicus [4]): Non-toxic
Activity (Rattus norvegicus [5]): Non-toxic
Activity (Rattus norvegicus [6]): Non-toxic
Activity (Mus musculus [7]): Toxic
Activity (Rattus norvegicus [8]): Non-toxic
Activity (Rattus norvegicus [9]): Non-toxic
Activity (Rattus norvegicus [10]): Non-toxic
Activity (Mus musculus [11]): Non-toxic
Activity (Rattus norvegicus [12]): Non-toxic
Activity (Mus musculus [13]): Non-toxic
Activity (Mus musculus [14]): Toxic
Activity (Rattus norvegicus [15]): Non-toxic
Activity (Rattus norvegicus [16]): Non-toxic
TD50 [17]: 106 mg/kg
Activity (Rattus norvegicus [18]): Non-toxic
Activity (Rattus norvegicus [19]): Non-toxic
Activity (Mus musculus [20]): Non-toxic
Ratio TD50/ED50 (Rattus norvegicus [21]): >21.218
Activity (Rattus norvegicus [22]): Non-toxic
Activity (Rattus norvegicus [23]): Non-toxic
Activity (Rattus norvegicus [24]): Non-toxic
Activity (Mus musculus [25]): Non-toxic
Activity (Rattus norvegicus [26]): Non-toxic
Activity (Rattus norvegicus [27]): Non-toxic
